Test results taken from ChEMBL document CHEMBL1154189 (J Med Chem, 2009).
Active and inactive are the calls of the source. The rule behind the calls is not given here.

Key:
HuT78 [1] = assay: Cytotoxicity against human HUT78 cells assessed as LDH release at 10 mM after 48 hrs
Saccharomyces cerevisiae = assay: Mutagenic activity in Saccharomyces cerevisiae after 3 hrs; format: ADME, organism-based; settings: in vivo
Procedure, shortened: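 Tested in a Saccharomyces cerevisiae strain engineered with three phenotypic readouts, with 3 hour incubation against DMSO vehicle.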

HuT78 [2] = assay: Induction of apoptosis in human HUT78 cells assessed as caspase 3/7 activation after 24 hrs by luminometry; format: functional, cell-based
Procedure, shortened: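 Hut78 CTCL cells were plated and dosed immediately with ethanol vehicle, test agent, water, or sodium butyrate (positive control), then incubated 24 hours. Caspase-Glo lysis/substrate mix was added, and cleavage of the substrate by caspase 3/7 was read as luminescence. Ethanol-treated cells served as the comparison.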

HuT78 [3] = assay: Cytotoxicity against human HUT78 cells assessed as LDH release at 100 nM after 48 hrs

Row | Compound | Activity (Saccharomyces cerevisiae) | also measured
1 | NC(=O)NO [HYDROXYUREA] |  | Activity (HuT78 [1]): 97%
2 | Cc1cc2c(cc1C(=O)c1ccc(C(=O)O)c([N+](=O)[O-])c1)C(C)(C)CCC2(C)C | Non-toxic | 
3 | Cc1cc2c(cc1C(=O)c1ccc(C(=O)O)cc1)C(C)(C)CCC2(C)C | Non-toxic | 
4 | Cc1cc2c(cc1C(=O)c1ccc(C(=O)O)c(F)c1)C(C)(C)CCC2(C)C | Non-toxic | 
5 | Cc1cc2c(cc1C(=O)c1cccc(C(=O)O)c1)C(C)(C)CCC2(C)C | Non-toxic | 
6 | C=C(c1cc(C(=O)O)cc(C(=O)O)c1)c1cc2c(cc1C)C(C)(C)CCC2(C)C | Non-toxic | 
7 | C=C(c1ccc(C(=O)O)cc1)c1cc2c(cc1C)C(C)(C)CCC2(C)C [BEXAROTENE] | Non-toxic | 
8 | Cc1cc2c(cc1C(=O)c1ccc(C(=O)O)cc1F)C(C)(C)CCC2(C)C | Non-toxic | Activity (HuT78 [2]): inactive; Activity (HuT78 [3]): Active
9 | Cc1cc2c(cc1C(=O)c1cc(C(=O)O)cc(C(=O)O)c1)C(C)(C)CCC2(C)C | Non-toxic | 
